TAAR1 agonist: agonists of human TAAR1. Q96RJ0. CHO RD-HGA16 TAAR1, Fluo-8 calcium fluorescence; vehicle wells 0%, saturating PEA agonist 100%. activation, % at 3 µM. hit rate 0.99% among 360,000;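 active = activation above the mean activation of all test compounds in the run plus 3 SD, cut at about 38% in these data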
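Test system: RD-HGA16 (CHO) cells co-expressing Gα16 and hTAAR1; dosing: one-point dosing at 3 µM (nominal); timing: 17-24 h seeding, 75 min 37 °C dye, 30 min RT; signal: kinetic Fluo-8 calcium fluorescence; read-out basis: % activation relative to PEA EC100 response; controls: DMSO and PEA EC100; replicates: n 1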
TAAR1 antag: human TAAR1 antagonism; Q96RJ0; CHO RD-HGA16 TAAR1, Fluo-8 calcium fluorescence, antagonist; inhibition, % at 3 µM; hit rate 1.5% among 360,000; AID 624466;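 active = inhibition above a per-plate cutoff, the mean inhibition of test compounds on that plate plus 3 SD, cut at about 49% in these data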;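 also: 0% = DMSO plus EC80 beta-PEA response and 100% = DMSO alone without agonist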
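Assay system: CHO-derived RD-HGA16 cells stably expressing human TAAR1 plus Gα16. Timing: 140 s kinetic read after compound, 140 s after agonist. Technique: kinetic Fluo-8 calcium fluorescence measurement. Measure: % inhibition of agonist calcium response.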
GPR7 antagonist: blocks human GPR7 receptor signaling; GPR7-expressing cells, fluorescence antagonist assay; P48145; inhibition, % at 4.4 µM; AID 1861; hit rate 1.1% among 290,000; in the data active = inhibition above about 16%, passing the limit was not always enough;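 also: cells stimulated with the agonist NPW; 0% = agonist with vehicle and 100% = vehicle without agonist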
Target sequence (P48145 whole entry, looked up): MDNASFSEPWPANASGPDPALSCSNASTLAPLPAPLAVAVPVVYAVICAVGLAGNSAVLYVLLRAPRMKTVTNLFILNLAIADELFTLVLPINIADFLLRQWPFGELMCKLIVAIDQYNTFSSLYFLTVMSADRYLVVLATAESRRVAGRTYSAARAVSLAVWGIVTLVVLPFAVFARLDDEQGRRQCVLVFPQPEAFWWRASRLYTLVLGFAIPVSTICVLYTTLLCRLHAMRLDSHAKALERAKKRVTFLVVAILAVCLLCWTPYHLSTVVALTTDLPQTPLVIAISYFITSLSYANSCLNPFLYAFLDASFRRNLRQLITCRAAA
DAGLB inh: diacylglycerol lipase beta (human) inhibition. inhibition, % at 5.17 µM. HEK293T DAGLB membrane lysate, EnzChek fluorogenic substrate. hit rate 0.059% among 340,000; in the data active = inhibition above about 34%;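 also: 0% = enzyme with vehicle and 100% = wells lacking enzyme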
MPTP inh: inhibitors of mitochondrial permeability transition pore. isolated mouse mitochondria, Ca2+ swelling absorbance, 30 min. inhibition, % at 10 µM. hit rate 1.4% among 360,000. AID 602449;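 active = inhibition of 50% or more, scaled per plate between neutral and stimulator controls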;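 also: 0% = DMSO wells given calcium and 100% = 1 mM EGTA wells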
MPTP counter: mitochondrial membrane potential, counter-screen. shares compounds with MPTP inh. isolated mitochondria, Rhodamine 123 fluorescence. inhibition, % at 10 µM. hit rate 78% among 5,000; in the data active = inhibition above about 22%;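 also: 0% = DMSO vehicle and 100% = positive control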
MPTP abs DR: dose response confirmation of mitochondrial permeability transition pore inhibitors; hit rate 58% among 780; IC50, µM; shares compounds with MPTP inh; isolated mitochondria swelling, absorbance; in the data active = IC50 below about 20 µM
MPTP cs DR: MPTP inhibitor counter-screen activity, dose response; shares compounds with MPTP inh; isolated mitochondria counterscreen, fluorescence read-out; IC50, µM; hit rate 49% among 780; in the data active = IC50 below about 80 µM
An asterisk follows results filed as active; i = inactive; / = not tested or not shown. In the library only some 4% were active in any assay of this set; here they are far more common.

SMILES	TAAR1 agonist	TAAR1 antag	GPR7 antagonist	DAGLB inh	MPTP inh	MPTP counter	others
CCc1c(C(=O)Nc2cc(C)cc(C)c2)[nH]c(C)c1C(C)=O	7	27	-5	-4	79*	84*
Cc1cc(C)n(CCNC(=O)[C@H]2O[C@@H](n3cnc4c(N)ncnc43)[C@H](O)[C@@H]2O)n1	4	10	/	/	-1	/
COc1ccccc1CNC(=O)[C@H](C)NC(=O)C1CCN(C(=O)[C@@H]2CCCN2C(=O)OC(C)(C)C)CC1	3	-42	-2	1	-1	/
CN1C(=O)c2cccc(NCCCCCCN3C(=O)c4ccccc4C3=O)c2C1=O	8	13	3	0	108*	94*
O=c1oc2c(-c3ccc([N+](=O)[O-])cc3)cc(O)cc2s1	7	-18	7	6	78*	55*
Cc1oc(-c2cccc(Cl)c2)nc1CN1CCCC(C(=O)NC(C)c2ccc3c(c2)OCCO3)C1 (stereo unspecified)	4	21	3	-6	51*	15	MPTP abs DR=12*;MPTP cs DR=20*
O=C(/C(=N\Nc1ccc([N+](=O)[O-])cc1)Sc1nnnn1-c1ccccc1)c1ccccc1	5	24	-4	22	94*	90*
O=C(Nc1nnc(COc2ccccc2F)s1)Nc1ccccc1F	6	-15	-13	-8	19	/
CCOC(=O)c1cnc(SCC(=O)Nc2cc(OC)cc(OC)c2)nc1N	6	26	-9	1	87*	49*
CCn1c(SCc2cccc(F)c2)nnc1-c1ccncc1	1	2	13	-1	-1	/
CCCNC(=O)C1CC2Cn3c(nc4ccccc43)C2N1C (stereo unspecified)	10	12	/	2	0	/
CCOC(=O)CC1CCCCN1C(=O)c1cc(COc2cccc3cnccc23)on1 (stereo unspecified)	9	31	21	1	102*	112*
COc1cc(/C=N/N2C(=O)CSC2=S)ccc1O	11	7	-5	-1	1	/
Cc1ccc(S(=O)(=O)NCc2ccncc2)c(C)c1C	4	4	15	0	95*	91*
Cc1ccc(-n2ncc3c(N4CCN(c5ccccc5)CC4)ncnc32)c(C)c1	12	62*	-7	-1	51*	34*
COc1ccc(Cn2c(C)c(C)c(C#N)c2NC(=O)Nc2ccc(Cl)cc2)cc1	7	1	-14	-1	94*	78*
C=CCn1c(C)cc(C2=NNC(=NC(C)(C)C)SC2)c1C	-1	8	-7	5	101*	76*
N#Cc1ccc2sn(-c3ccccc3)c(=O)c2c1	31	1	/	5	9	/
Cc1cccc(-c2cc(C(=O)Nc3ccc4c(c3)OCCO4)c3ccccc3n2)c1	8	45	-11	-2	2	/
Cc1cc(NNC(=O)c2cccc(C(F)(F)F)c2)nc2c1c(C)nn2C	4	4	-8	-1	86*	41*
O=c1cc(CO)oc(C(Nc2ccccn2)c2ccc(C(F)(F)F)cc2)c1O (stereo unspecified)	9	-18	-4	-1	68*	-14	MPTP abs DR=11*;MPTP cs DR=>80
S=C(NCc1ccccc1Cl)Nc1ccccc1Cl	4	9	-8	-2	0	/
O=C(NC(NC(=S)Nc1ccc(Cl)cc1)C(Cl)(Cl)Cl)c1ccco1 (stereo unspecified)	17	16	6	3	96*	84*
NS(=O)(=O)c1ccc(NC(=S)NC2CCCC2)cc1	2	3	6	0	1	/
Cc1nnsc1-c1onc(C)c1C(=O)Nc1cc(Cl)cc(Cl)c1	6	-13	1	-2	84*	79*
SMILES	TAAR1 agonist	TAAR1 antag	GPR7 antagonist	DAGLB inh	MPTP inh	MPTP counter	others
CC1(C(=O)Nc2cccc(C#N)c2)CCN1C(=O)Cc1ccc(-c2ccccc2)cc1 (stereo unspecified)	6	32	/	/	92*	85*
COc1ccc(NC(=O)C2Cc3c(-c4ccc5c(c4)OCO5)ccnc3O2)cc1 (stereo unspecified)	-1	-9	/	/	-1	/
Cc1ccc(NC(=O)COc2ccc(C(=O)c3ccccc3)cc2)c(O)c1	2	22	-8	-3	82*	97*
CN(c1ccccc1)S(=O)(=O)c1ccc(NC(=O)c2ccc(F)cc2)cc1	5	43	/	-6	58*	61*
C[C@H](N)C(=O)OCc1ccc([N+](=O)[O-])cc1	0	-12	-15	-7	1	/
Cc1cccc(NC(=O)C2CCN(S(=O)(=O)c3cccc4nsnc34)CC2)n1	8	13	-6	1	-1	/
O=C(Nc1ccc(Cl)c(Cl)c1)O/N=C/c1ccncc1	19	-2	9	-1	104*	78*
O=S(=O)(Nc1nc2ccccc2nc1Nc1ccc(N2CCOCC2)cc1)c1cc(Cl)ccc1Cl	3	30	2	2	86*	77*
CCCCN(C)c1c(C)nc2ccc(C(=O)NCCOc3ccc(OC)cc3)cn12	/	/	/	/	96*	78*
COc1cccc(OCC(O)CNC(C)c2ccccc2)c1 (stereo unspecified)	5	-22	6	1	2	/
CC(c1ccccc1)N1C(=O)/C(=C/c2ccncc2)SC1=S (stereo unspecified)	3	-31	-7	-7	70*	29*
CCCCCCCCCCCCN1CCSCCS1(=O)=O	4	-20	/	/	/	/
CC(C)c1[nH]nc2c1C(c1ccccc1)NC2=O (stereo unspecified)	3	-4	/	/	/	/
CC(Sc1nc(N)cc(=O)[nH]1)C(=O)Nc1sc2c(c1C#N)CCCC2 (stereo unspecified)	9	10	-2	2	76*	94*
Cc1ccc(C)c(NC(=O)CSc2nc3nc(-c4cccs4)cc(C(F)(F)F)c3c(=O)[nH]2)c1	-3	-17	-11	14	77*	61*
COc1cccc2c1C(=O)c1c(O)c3c(c(O)c1C2=O)C[C@](O)(C(C)=O)C[C@H]3O[C@@H]1C[C@@H](N)[C@@H](O)[C@@H](C)O1	8	9	/	-10	3	/
O=C(/C=C/c1ccccc1)NC(NC(=S)Nc1cccc(Cl)c1)C(Cl)(Cl)Cl (stereo unspecified)	12	12	3	-7	93*	84*
CCC(C)Sc1cc(C(F)(F)F)c(C(=O)Nc2ccc(Cl)cc2)cn1 (stereo unspecified)	-1	-19	-19	-10	75*	87*
CCOC(=O)c1sc(=S)n(C)c1NC(=O)c1ccc(C(C)(C)C)cc1	-1	8	-17	-10	75*	88*
COc1ccc(NC(=O)c2cc(-c3cc(C)c(C)cc3O)n[nH]2)c(OC)c1	3	-12	-10	-1	0	/
O=C(Nc1ccccc1NC(=O)c1ccco1)c1ccccc1	-1	6	-5	-3	-1	/
CCc1nnc(NS(=O)(=O)c2ccc(NC(=S)NC(=O)/C=C/c3ccc(F)cc3)cc2)s1	1	24	1	13	53*	40*
Cc1sc2ncnc(NCC(O)c3ccc([N+](=O)[O-])cc3)c2c1C (stereo unspecified)	8	28	19	0	92*	91*
COc1ccc(NS(=O)(=O)c2ccc(N3CCOCC3)c(NC(=O)c3cccc(F)c3)c2)cc1	1	-15	-9	-2	18	/
COc1cccc(CNC(=O)[C@H]2CCCN2C(=O)[C@H]2CCCN2C(=O)N2CCOCC2)c1	1	0	/	/	/	/
OC1(c2cccc(C(F)(F)F)c2)CCN(c2ncnc3c2[nH]c2ccc(F)cc23)CC1	13	60*	1	0	50*	87*

Source: PubChem
